pIC50: −log10 of the molar value.
Tested on: MCF7
Experiment: Antiproliferative activity against human MCF7 cells assessed as inhibition of cell growth measured after 72 hrs by MTT assay
Assay type: functional, cell-based
Conditions: MCF7, 72 h
Procedure, shortened: (§1)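 Cells in log phase were seeded at 3000–5000 per well and cultured 24 h at 37 °C, then exposed to a range of compound concentrations in fresh medium for 72 h. MTT was added and incubated 4 h at 37 °C, formazan was dissolved in DMSO, and absorbance was read at 490 nm. IC50 was taken from survival rate, as mean ± SD of three independent experiments. Stocks were 10 mM in DMSO.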

Row | Compound | pIC50
1 | C=CC(=O)Nc1cccc(Nc2cc(C(F)(F)F)nc(SCc3ccccc3F)n2)c1 | 4.51
2 | C=CC(=O)Nc1cccc(Nc2cc(C(F)(F)F)nc(SCC3CCCO3)n2)c1 (centres undefined) | 4.74
3 | C=CC(=O)Nc1cccc(Nc2cc(C(F)(F)F)nc(SCc3ccccc3)n2)c1 | 4.72
4 | C=CC(=O)Nc1cccc(Nc2cc(C(F)(F)F)nc(SCc3cccc(Br)c3)n2)c1 | 4.85
5 | C=CC(=O)Nc1cccc(Nc2cc(C(F)(F)F)nc(SCc3ccccc3OC)n2)c1 | 4.66
6 | C=CC(=O)Nc1cccc(Nc2cc(C(F)(F)F)nc(SCc3ccccc3Cl)n2)c1 | 4.93
7 | C=CC(=O)Nc1cccc(Nc2cc(C(F)(F)F)nc(SCc3c(Cl)cccc3Cl)n2)c1 | 5.02
8 | C=CC(=O)Nc1cccc(Nc2cc(C(F)(F)F)nc(SCc3cnc(Cl)s3)n2)c1 | 4.97
9 | C=CC(=O)Nc1cccc(Nc2cc(C(F)(F)F)nc(SCc3cccc(Cl)c3)n2)c1 | 4.99
10 | C=CC(=O)Nc1cccc(Nc2cc(C(F)(F)F)nc(SCc3cccc(OC)c3)n2)c1 | 5.05
11 | C=CC(=O)Nc1cccc(Nc2cc(C(F)(F)F)nc(SCC3CCCCC3)n2)c1 | 4.95

Now from value to compound:

Row | pIC50 | Compound
12 | < 4.30 | FC(F)(F)c1ccc(CSc2nc(Sc3ncccn3)cc(C(F)(F)F)n2)cc1
13 | 4.83 | C=CC(=O)Nc1cccc(Nc2cc(C(F)(F)F)nc(SCc3ccc(F)cc3)n2)c1
14 | 4.65 | COc1ccc(Nc2cc(C(F)(F)F)nc(SCc3ccc(C(F)(F)F)cc3)n2)cc1
15 | 4.66 | CCN1CCN(c2cc(C(F)(F)F)nc(SCc3ccc(C(F)(F)F)cc3)n2)CC1
16 | 4.84 | Cc1csc(Sc2cc(C(F)(F)F)nc(SCc3ccc(C(F)(F)F)cc3)n2)n1
17 | < 4.30 | Cc1nnc(Sc2cc(C(F)(F)F)nc(SCc3ccc(C(F)(F)F)cc3)n2)s1
18 | 4.97 | FC(F)(F)c1ccc(CSc2nc(N3CCNCC3)cc(C(F)(F)F)n2)cc1
19 | 4.80 | C=CC(=O)Nc1cccc(Nc2cc(C(F)(F)F)nc(SCc3ccc(Cl)cc3)n2)c1
20 | < 4.30 | FC(F)(F)c1ccc(CSc2nc(Nc3nnn[nH]3)cc(C(F)(F)F)n2)cc1
21 | 4.43 | COc1ccc(Nc2cc(C(F)(F)F)nc(SCc3ccc(C(F)(F)F)cc3)n2)cn1
22 | < 4.30 | Fc1ccc(Nc2cc(C(F)(F)F)nc(SCc3ccc(C(F)(F)F)cc3)n2)cc1
23 | < 4.30 | FC(F)(F)c1ccc(CSc2nc(N3CCSCC3)cc(C(F)(F)F)n2)cc1
24 | 4.57 | C=CC(=O)Nc1cccc(Nc2cc(C(F)(F)F)nc(SCc3cccc(C)c3)n2)c1
25 | 5.12 | C=CC(=O)Nc1cccc(Nc2cc(C(F)(F)F)nc(SCc3ccc(OC)cc3)n2)c1
26 | 4.93 | C=CC(=O)Nc1cccc(Nc2cc(C(F)(F)F)nc(SCc3ccc(Br)cc3)n2)c1

Tested on: PC-3
Experiment: Antiproliferative activity against human PC-3 cells assessed as inhibition of cell growth measured after 72 hrs by MTT assay
Assay type: functional, cell-based
Conditions: PC-3, 72 h
Procedure, shortened: as §1

Row | Compound | pIC50
27 | C=CC(=O)Nc1cccc(Nc2cc(C(F)(F)F)nc(SCc3ccccc3F)n2)c1 | 5.06
28 | C=CC(=O)Nc1cccc(Nc2cc(C(F)(F)F)nc(SCC3CCCO3)n2)c1 (centres undefined) | 4.89
29 | C=CC(=O)Nc1cccc(Nc2cc(C(F)(F)F)nc(SCc3ccccc3)n2)c1 | 4.85
30 | C=CC(=O)Nc1cccc(Nc2cc(C(F)(F)F)nc(SCc3cccc(Br)c3)n2)c1 | 5.13
31 | C=CC(=O)Nc1cccc(Nc2cc(C(F)(F)F)nc(SCc3ccccc3OC)n2)c1 | 5.00
32 | C=CC(=O)Nc1cccc(Nc2cc(C(F)(F)F)nc(SCc3ccccc3Cl)n2)c1 | 4.87
33 | C=CC(=O)Nc1cccc(Nc2cc(C(F)(F)F)nc(SCc3c(Cl)cccc3Cl)n2)c1 | 4.84
34 | C=CC(=O)Nc1cccc(Nc2cc(C(F)(F)F)nc(SCc3cnc(Cl)s3)n2)c1 | 4.94
35 | C=CC(=O)Nc1cccc(Nc2cc(C(F)(F)F)nc(SCc3cccc(Cl)c3)n2)c1 | 4.98
36 | C=CC(=O)Nc1cccc(Nc2cc(C(F)(F)F)nc(SCc3cccc(OC)c3)n2)c1 | 4.94
37 | C=CC(=O)Nc1cccc(Nc2cc(C(F)(F)F)nc(SCC3CCCCC3)n2)c1 | 4.90

Next, values leading:

Row | pIC50 | Compound
38 | < 4.30 | FC(F)(F)c1ccc(CSc2nc(Sc3ncccn3)cc(C(F)(F)F)n2)cc1
39 | 5.04 | C=CC(=O)Nc1cccc(Nc2cc(C(F)(F)F)nc(SCc3ccc(F)cc3)n2)c1
40 | 4.45 | COc1ccc(Nc2cc(C(F)(F)F)nc(SCc3ccc(C(F)(F)F)cc3)n2)cc1
41 | 4.57 | CCN1CCN(c2cc(C(F)(F)F)nc(SCc3ccc(C(F)(F)F)cc3)n2)CC1
42 | 4.92 | Cc1csc(Sc2cc(C(F)(F)F)nc(SCc3ccc(C(F)(F)F)cc3)n2)n1
43 | < 4.30 | Cc1nnc(Sc2cc(C(F)(F)F)nc(SCc3ccc(C(F)(F)F)cc3)n2)s1
44 | 4.80 | FC(F)(F)c1ccc(CSc2nc(N3CCNCC3)cc(C(F)(F)F)n2)cc1
45 | 5.00 | C=CC(=O)Nc1cccc(Nc2cc(C(F)(F)F)nc(SCc3ccc(Cl)cc3)n2)c1
46 | < 4.30 | FC(F)(F)c1ccc(CSc2nc(Nc3nnn[nH]3)cc(C(F)(F)F)n2)cc1
47 | 4.62 | COc1ccc(Nc2cc(C(F)(F)F)nc(SCc3ccc(C(F)(F)F)cc3)n2)cn1
48 | 4.85 | Fc1ccc(Nc2cc(C(F)(F)F)nc(SCc3ccc(C(F)(F)F)cc3)n2)cc1
49 | 4.33 | FC(F)(F)c1ccc(CSc2nc(N3CCSCC3)cc(C(F)(F)F)n2)cc1
50 | 5.04 | C=CC(=O)Nc1cccc(Nc2cc(C(F)(F)F)nc(SCc3cccc(C)c3)n2)c1
51 | 4.80 | C=CC(=O)Nc1cccc(Nc2cc(C(F)(F)F)nc(SCc3ccc(OC)cc3)n2)c1
52 | 5.20 | C=CC(=O)Nc1cccc(Nc2cc(C(F)(F)F)nc(SCc3ccc(Br)cc3)n2)c1

Tested on: MGC-803
Experiment: Antiproliferative activity against human MGC-803 cells assessed as inhibition of cell growth measured after 72 hrs by MTT assay
Assay type: functional, cell-based
Conditions: MGC-803, 72 h
Procedure, shortened: as §1

Row | Compound | pIC50
53 | C=CC(=O)Nc1cccc(Nc2cc(C(F)(F)F)nc(SCc3ccccc3F)n2)c1 | 4.87
54 | C=CC(=O)Nc1cccc(Nc2cc(C(F)(F)F)nc(SCC3CCCO3)n2)c1 (centres undefined) | 4.43
55 | C=CC(=O)Nc1cccc(Nc2cc(C(F)(F)F)nc(SCc3ccccc3)n2)c1 | 4.65
56 | C=CC(=O)Nc1cccc(Nc2cc(C(F)(F)F)nc(SCc3cccc(Br)c3)n2)c1 | 4.64
57 | C=CC(=O)Nc1cccc(Nc2cc(C(F)(F)F)nc(SCc3ccccc3OC)n2)c1 | 4.49
58 | C=CC(=O)Nc1cccc(Nc2cc(C(F)(F)F)nc(SCc3ccccc3Cl)n2)c1 | 4.55
59 | C=CC(=O)Nc1cccc(Nc2cc(C(F)(F)F)nc(SCc3c(Cl)cccc3Cl)n2)c1 | 4.46
60 | C=CC(=O)Nc1cccc(Nc2cc(C(F)(F)F)nc(SCc3cnc(Cl)s3)n2)c1 | 4.42
61 | C=CC(=O)Nc1cccc(Nc2cc(C(F)(F)F)nc(SCc3cccc(Cl)c3)n2)c1 | 4.45
62 | C=CC(=O)Nc1cccc(Nc2cc(C(F)(F)F)nc(SCc3cccc(OC)c3)n2)c1 | 4.49
63 | C=CC(=O)Nc1cccc(Nc2cc(C(F)(F)F)nc(SCC3CCCCC3)n2)c1 | 4.47

Other lines, results leading:

Row | pIC50 | Compound
64 | 4.54 | FC(F)(F)c1ccc(CSc2nc(Sc3ncccn3)cc(C(F)(F)F)n2)cc1
65 | 5.03 | C=CC(=O)Nc1cccc(Nc2cc(C(F)(F)F)nc(SCc3ccc(F)cc3)n2)c1
66 | 5.06 | COc1ccc(Nc2cc(C(F)(F)F)nc(SCc3ccc(C(F)(F)F)cc3)n2)cc1
67 | 4.59 | CCN1CCN(c2cc(C(F)(F)F)nc(SCc3ccc(C(F)(F)F)cc3)n2)CC1
68 | 4.67 | Cc1csc(Sc2cc(C(F)(F)F)nc(SCc3ccc(C(F)(F)F)cc3)n2)n1
69 | 4.94 | Cc1nnc(Sc2cc(C(F)(F)F)nc(SCc3ccc(C(F)(F)F)cc3)n2)s1
70 | 5.23 | FC(F)(F)c1ccc(CSc2nc(N3CCNCC3)cc(C(F)(F)F)n2)cc1
71 | 4.53 | C=CC(=O)Nc1cccc(Nc2cc(C(F)(F)F)nc(SCc3ccc(Cl)cc3)n2)c1
72 | < 4.30 | FC(F)(F)c1ccc(CSc2nc(Nc3nnn[nH]3)cc(C(F)(F)F)n2)cc1
73 | 4.91 | COc1ccc(Nc2cc(C(F)(F)F)nc(SCc3ccc(C(F)(F)F)cc3)n2)cn1
74 | 4.72 | Fc1ccc(Nc2cc(C(F)(F)F)nc(SCc3ccc(C(F)(F)F)cc3)n2)cc1
75 | 4.36 | FC(F)(F)c1ccc(CSc2nc(N3CCSCC3)cc(C(F)(F)F)n2)cc1
76 | 4.90 | C=CC(=O)Nc1cccc(Nc2cc(C(F)(F)F)nc(SCc3cccc(C)c3)n2)c1
77 | 4.82 | C=CC(=O)Nc1cccc(Nc2cc(C(F)(F)F)nc(SCc3ccc(OC)cc3)n2)c1
78 | 4.53 | C=CC(=O)Nc1cccc(Nc2cc(C(F)(F)F)nc(SCc3ccc(Br)cc3)n2)c1

Tested on: NCI-H1975
Experiment: Antiproliferative activity against human NCI-H1975 cells assessed as inhibition of cell growth measured after 72 hrs by MTT assay
Assay type: functional, cell-based
Conditions: NCI-H1975, 72 h
Procedure, shortened: as §1

Row | Compound | pIC50
79 | C=CC(=O)Nc1cccc(Nc2cc(C(F)(F)F)nc(SCc3ccccc3F)n2)c1 | 4.81
80 | C=CC(=O)Nc1cccc(Nc2cc(C(F)(F)F)nc(SCC3CCCO3)n2)c1 (centres undefined) | 4.75
81 | C=CC(=O)Nc1cccc(Nc2cc(C(F)(F)F)nc(SCc3ccccc3)n2)c1 | 4.66
82 | C=CC(=O)Nc1cccc(Nc2cc(C(F)(F)F)nc(SCc3cccc(Br)c3)n2)c1 | 5.13
83 | C=CC(=O)Nc1cccc(Nc2cc(C(F)(F)F)nc(SCc3ccccc3OC)n2)c1 | 5.19
84 | C=CC(=O)Nc1cccc(Nc2cc(C(F)(F)F)nc(SCc3ccccc3Cl)n2)c1 | 4.88
85 | C=CC(=O)Nc1cccc(Nc2cc(C(F)(F)F)nc(SCc3c(Cl)cccc3Cl)n2)c1 | 5.04
86 | C=CC(=O)Nc1cccc(Nc2cc(C(F)(F)F)nc(SCc3cnc(Cl)s3)n2)c1 | 4.96
87 | C=CC(=O)Nc1cccc(Nc2cc(C(F)(F)F)nc(SCc3cccc(Cl)c3)n2)c1 | 4.83
88 | C=CC(=O)Nc1cccc(Nc2cc(C(F)(F)F)nc(SCc3cccc(OC)c3)n2)c1 | 5.02
89 | C=CC(=O)Nc1cccc(Nc2cc(C(F)(F)F)nc(SCC3CCCCC3)n2)c1 | 4.74

More lines, now with the values ahead:

Row | pIC50 | Compound
90 | 4.85 | FC(F)(F)c1ccc(CSc2nc(Sc3ncccn3)cc(C(F)(F)F)n2)cc1
91 | 4.99 | C=CC(=O)Nc1cccc(Nc2cc(C(F)(F)F)nc(SCc3ccc(F)cc3)n2)c1
92 | 4.86 | COc1ccc(Nc2cc(C(F)(F)F)nc(SCc3ccc(C(F)(F)F)cc3)n2)cc1
93 | 4.82 | CCN1CCN(c2cc(C(F)(F)F)nc(SCc3ccc(C(F)(F)F)cc3)n2)CC1
94 | 5.23 | Cc1csc(Sc2cc(C(F)(F)F)nc(SCc3ccc(C(F)(F)F)cc3)n2)n1
95 | 5.51 | Cc1nnc(Sc2cc(C(F)(F)F)nc(SCc3ccc(C(F)(F)F)cc3)n2)s1
96 | 5.21 | FC(F)(F)c1ccc(CSc2nc(N3CCNCC3)cc(C(F)(F)F)n2)cc1
97 | 4.93 | C=CC(=O)Nc1cccc(Nc2cc(C(F)(F)F)nc(SCc3ccc(Cl)cc3)n2)c1
98 | < 4.30 | FC(F)(F)c1ccc(CSc2nc(Nc3nnn[nH]3)cc(C(F)(F)F)n2)cc1
99 | 5.20 | COc1ccc(Nc2cc(C(F)(F)F)nc(SCc3ccc(C(F)(F)F)cc3)n2)cn1
100 | 4.76 | Fc1ccc(Nc2cc(C(F)(F)F)nc(SCc3ccc(C(F)(F)F)cc3)n2)cc1
101 | < 4.30 | FC(F)(F)c1ccc(CSc2nc(N3CCSCC3)cc(C(F)(F)F)n2)cc1
102 | 4.88 | C=CC(=O)Nc1cccc(Nc2cc(C(F)(F)F)nc(SCc3cccc(C)c3)n2)c1
103 | 4.99 | C=CC(=O)Nc1cccc(Nc2cc(C(F)(F)F)nc(SCc3ccc(OC)cc3)n2)c1
104 | 5.19 | C=CC(=O)Nc1cccc(Nc2cc(C(F)(F)F)nc(SCc3ccc(Br)cc3)n2)c1

Reference: ChEMBL document CHEMBL5030525, “Design, synthesis and antitumor activity evaluation of trifluoromethyl-substituted pyrimidine derivatives” (Bioorg Med Chem Lett, 2021)
